SENP7 inh = SENP7 protease inhibition | Q9BQF6 | recombinant SENP7, Z-RLRGG-aminoluciferin luminescence, 40 min | inhibition, % at 5 µM | actives 1.5% (n = 330,000);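 active = inhibition above about 50% at the single test dose, limit read from the data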;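 note: plate controls were DMSO with enzyme for no effect and no enzyme buffer wells for full effect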
Platelet DG rel = platelet dense granule release activity | actives 0.22% (n = 300,000) | AID 1663 | inhibition, %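 (compounds screened at 7.5 µM in platelet-rich plasma)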 | human platelet-rich plasma, SFLLRN dense granule ATP release, luminescence;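 active = mean replicate score, as percent of positive control, at or above 50; inconclusive = mean below 50 but at least one replicate at or above 50; inactive = mean and every replicate below 50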
SENP8 block-1 = SENP8 (human) protease inhibition; Q96LD8; recombinant SENP8, Nedd8 substrate fluorescence; inhibition, % at 20 µM; actives 0.64% (n = 360,000); AID 602440; in the data active = inhibition mostly above about 40%, no sharp cut-off; inactive = mostly below about 27%
Target sequence (Q96LD8 whole entry, looked up): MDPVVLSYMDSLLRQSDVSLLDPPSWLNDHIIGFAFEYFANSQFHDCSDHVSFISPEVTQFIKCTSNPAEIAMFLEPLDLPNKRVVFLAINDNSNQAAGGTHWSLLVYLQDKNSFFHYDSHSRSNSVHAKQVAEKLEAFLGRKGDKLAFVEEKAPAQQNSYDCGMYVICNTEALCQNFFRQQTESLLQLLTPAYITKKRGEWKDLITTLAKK
SENP1 FRET inh = blocks the human SENP1 SUMO protease catalytic domain | actives 0.21% (n = 360,000) | inhibition, % at 10 µM | recombinant SENP1 catalytic domain, CyPet-SUMO1-YPet FRET cleavage;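 active = inhibition at least 30% at 10 µM, raw YFP signal under a set limit, fluorescence ratio 0.5 to 1.5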;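 note: 0% = enzyme with DMSO and 100% = no enzyme wells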
Target sequence (Q9P0U3 419-644 limits assumed): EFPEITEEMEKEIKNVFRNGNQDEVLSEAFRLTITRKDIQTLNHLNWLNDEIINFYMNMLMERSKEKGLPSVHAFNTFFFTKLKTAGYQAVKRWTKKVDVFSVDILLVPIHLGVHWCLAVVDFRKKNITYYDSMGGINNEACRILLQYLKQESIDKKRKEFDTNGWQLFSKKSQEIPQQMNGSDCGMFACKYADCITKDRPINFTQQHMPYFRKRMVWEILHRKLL
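Test system: hSENP1 catalytic domain, recombinant; Amount: 20 pM final SENP1 enzyme; Medium: Tris pH 8 buffer plus EDTA, NaCl, BME, BSA, NP40, catalase; Schedule: 50 min enzyme reaction, room temperature, light-protected; Technique: FRET fluorescence in CFP and YFP emission channels; Controls: no-enzyme wells low, DMSO-plus-enzyme wells high control.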
SENP6 inh = inhibitors of human SENP6 protease; Q9GZR1; Recombinant SENP6 catalytic domain, aminoluciferin luminescence; inhibition, % at 10 µM; actives 1.8% (n = 330,000);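 active = inhibition above about 50% at the single tested dose, limit read from the data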;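 note: plate controls were DMSO wells with enzyme for no effect and DMSO wells lacking enzyme for full effect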
SENP8 block-2 = inhibitors of human SENP8 protease | inhibition, % at 10 µM | Q96LD8 | purified SENP8, Z-RLRGG-aminoluciferin cleavage, luminescence | actives 1.2% (n = 330,000) | AID 2540; in the data active = inhibition above about 50%
SENP8 conf = SENP8 (human) inhibition, single concentration confirmation | shares compounds with SENP8 block-1 | inhibition, % at 25 µM | purified SENP8, Nedd8-AMC/pro-Nedd8 cleavage fluorescence, 30 min | actives 15% (n = 1,400); in the data active = inhibition mostly above about 39%, no sharp cut-off; inactive = mostly below about 34%
SENP1 inh conf = confirmation of human SENP1 SUMO protease inhibitors | shares compounds with SENP1 FRET inh | recombinant SENP1, CyPet-SUMO1-YPet FRET cleavage | inhibition, % at 10 µM | actives 34% (n = 520) | AID 651678; in the data active = inhibition mostly above about 35%, no sharp cut-off; inactive = mostly below about 32%;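 note: 0% = enzyme with DMSO and 100% = no enzyme control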
SENP1 kin conf = SENP1 (human) inhibition, kinetic confirmation; shares compounds with SENP1 FRET inh; recombinant SENP1, CyPet-SUMO1-YPet FRET kinetic cleavage; inhibition, % at 10 µM; actives 26% (n = 520); AID 651690; in the data active = inhibition mostly above about 32%, no sharp cut-off; inactive = mostly below about 29%;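 note: 0% = DMSO with enzyme and 100% = no enzyme substrate only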
The depositor's hits bear a star; ? = inconclusive; nt = no result given. Sampled rows, rich in hits. Any-hit rate of the full collection: about 2.6%.

SMILES	SENP7 inh	Platelet DG rel	SENP8 block-1	SENP1 FRET inh	SENP6 inh	SENP8 block-2	SENP8 conf	others
C1CCC(NC2CCCCC2)CC1	6	nt	5	0	-9	-1	nt
COc1ccc(OC)c(-n2c(O)c(/C=C3\C(C)=Nc4ccccc43)c(=O)[nH]c2=O)c1	-6	-11	11	82*	-21	-2	nt	SENP1 inh conf=10;SENP1 kin conf=12
CCn1c(O)c(N=Nc2ccc(S(=O)(=O)N3CCOCC3)cc2)c(=O)n(CC)c1=S	8	9	40*	1	-15	-5	19
CC(C)COC(=O)c1ccccc1C(=O)OCC(C)C	1	-1	48*	1	-16	-2	8
C=CCN1C(=O)/C(=C/c2ccc(N3CCOCC3)o2)C(=O)NC1=S	4	10	10	40*	-1	-1	nt	SENP1 inh conf=31;SENP1 kin conf=24
C[C@@H]1C(=O)O[C@H]2[C@H](O)[C@]34[C@@H]5OC(=O)[C@]3(OC3OC(=O)[C@H](O)C34[C@H](C(C)(C)C)[C@@H]5O)[C@@]12O (stereo partly drawn)	nt	nt	3	1	nt	nt	nt
COC(=O)C(O)(c1c(C)[nH]n(-c2ccccc2)c1=O)C(F)(F)F (stereo not drawn)	24	-2	63*	4	27	6	87*
C[C@]12C[C@H](O)[C@@H](O)C[C@@H]1CC[C@@H]1[C@@H]2CC[C@]2(C)C(=O)CC[C@@H]12	nt	nt	49*	2	nt	nt	6
C#C[C@]1(O)[C@H](O)CC2C3CC[C@H]4C[C@@H](O)CC[C@]4(C)C3CC[C@@]21C (stereo partly drawn)	-2	nt	5	1	3	-1	nt
COC(=O)C(O)(c1cn(C)c2ccccc12)C(F)(F)F (stereo not drawn)	-8	?	22	1	-1	-8	nt
CN1CCN(c2ccc([N+](=O)[O-])c(N3CCCCC3)c2)CC1	-4	-13	22	-3	-2	6	nt
CC1=C(C(=O)N2CCC3(CC2)OCCO3)C2(CCC(C)CC2)OC1=O (stereo not drawn)	-9	1	4	3	1	-13	nt
CCOc1ccc2nc(N=Nc3c(O)[nH]c(=S)[nH]c3=O)sc2c1	6	-3	40*	-4	13	6	2
COc1ccc(C(=O)N2CCC3(CC2)OCCO3)cc1	-6	-2	13	2	-8	6	nt
COc1ccccc1N1CCN(Cc2ccccc2Cl)CC1	-3	3	-11	35*	-3	-2	nt	SENP1 inh conf=-4;SENP1 kin conf=2
Cn1c(O)c(/C=C2\C=Nc3ccccc32)c(=O)n(C)c1=O	4	-8	10	54*	-11	1	nt	SENP1 inh conf=4;SENP1 kin conf=8
CCN(CC)C(=O)c1ccc(NC(=O)COC(=O)c2ccc(Cl)s2)cc1	-8	nt	0	0	8	-16	nt
CCOC(=O)C1(c2ccccc2)CCN(CCc2ccc(NC(=O)CCC(=O)O)cc2)CC1	nt	nt	7	-3	nt	nt	nt
CC(OC(=O)c1cn(C)c2ccccc12)C(=O)N(C)c1ccccc1 (stereo not drawn)	0	nt	4	4	-3	8	nt
COC1=CC(=O)OC(CCc2ccc3c(c2)OCO3)C1 (stereo not drawn)	nt	nt	40*	-1	nt	nt	-2
CCOC(=O)c1c(C)n(Cc2ccccc2)c2ccc(OCC(O)CNC(C)(C)C)cc12 (stereo not drawn)	-2	5	8	2	-20	1	nt
O=C(c1c[nH]cc1-c1ccccc1)c1cccc2ccccc12	8	1	46*	3	7	3	4
Cc1cc(C)c(Cn2c(C(=O)O)c(C=O)c3ccccc32)c(C)c1	8	9	-5	97*	0	1	nt	SENP1 inh conf=77*;SENP1 kin conf=51*
CC(C)[C@@]1(NC(=O)[C@@H]2C[C@@H]3c4cccc5[nH]cc(c45)C[C@H]3N(C)C2)O[C@@]2(O)[C@@H]3CCCN3C(=O)[C@H](Cc3ccccc3)N2C1=O	7	0	-85	7	5	12	nt
COc1cc(C)c(CN2CC=C(c3ccc(F)cc3)CC2)cc1C	9	-11	43*	2	6	-5	7
SMILES	SENP7 inh	Platelet DG rel	SENP8 block-1	SENP1 FRET inh	SENP6 inh	SENP8 block-2	SENP8 conf	others
Cc1cccc(N=C2c3cc([N+](=O)[O-])ccc3-c3c2cc([N+](=O)[O-])cc3[N+](=O)[O-])c1	nt	nt	94*	5	nt	nt	23
O=C(c1ccc(CS(=O)(=O)c2ccccc2)o1)N1CCC2(CC1)OCCO2	7	1	8	2	6	0	nt
COc1cc(CN2CC=C(c3ccc(F)cc3)CC2)cc(OC)c1	-10	-7	15	1	-11	-11	nt
C=C1[C@H]2C[C@H]3[C@H]4N5C[C@]6(C)CCC[C@]47[C@H]([C@H]2O)[C@]3(C[C@]5(O)[C@H]67)[C@@H]1O	-9	-8	22	2	-2	1	nt
Cc1nnc2n1-c1ccc(Br)cc1C(c1ccccc1Cl)=NC2	2	9	12	1	-7	-3	nt
Cn1c(=O)[nH]c2nncnc2c1=O	18	24	78*	8	11	6	90*
Cc1nn(C)cc1/C=C1/CC2C3CC=C4CC(O)CCC4(C)C3CCC2(C)C1=O (stereo not drawn)	-18	3	47*	4	-2	-2	10
O=C(c1cc(F)ccc1F)C1CCCN(CCCc2ccccc2)C1 (stereo not drawn)	7	1	17	0	-2	0	nt
